Source: ChEMBL document CHEMBL2150923, “Synthesis and biological evaluation of 2,3-diarylimidazo[1,2-a]pyridines as antileishmanial agents” (Eur J Med Chem, 2012)
Activity calls are given as the source filed them. The calls are words filed in the database; no cut-off is given here.

Assays:
[1] = Methanol-buffer partition coefficient, log D of the compound by RP-HPLC analysis at pH 7.5; assay type: physicochemical
Summary of the method: (§1)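 Log D was determined by RP-HPLC on a C18 column with methanol and aqueous buffer: 0.01 M acetic acid for pH 4.5, and 0.01 M ammonium acetate for […]. Dead time was taken from thiourea. Extrapolated log kw was calibrated against 30 OECD reference substances, and log D read by interpolation for each pH.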

[2] = Methanol-buffer partition coefficient, log D of the compound by RP-HPLC analysis at pH 4.5; assay type: physicochemical; summary of the method: as §1
Leishmania major [3] = test: Antileishmanial activity against promastigote form of Leishmania major MHOM/IL/81/BNI after 96 hrs by resazurin-based spectrofluorimetric method; assay type: functional, organism-based
Summary of the method: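 Promastigotes were maintained in Schneider's medium + 13% heat-inactivated FBS at 26 °C. They were seeded at 10^6/mL and exposed to compound for 96 h at 26 °C; DMSO was at most 1% final. Resazurin was added 4 h before reading, with fluorescence at ex 550/em 590 nm. IC50 values are means of at least three determinations.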

[4] = Selectivity index, ratio of IC50 for human HeLa cells to IC50 for promastigote form of Leishmania major MHOM/IL/81/BNI; assay type: toxicity, cell-based; settings: read-out: Ratio IC50
[5] = Inhibition of pig brain CK1delta/epsilon using RRKHAAIGpSAYSITA as substrate and [32gammaP]ATP after 30 mins by scintillation counting; set-up: species or system Sus scrofa
Summary of the method: (§2)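 Kinase reactions at 30 °C for 30 min with 15 µM [γ-33P]ATP and 25 µM CKS peptide, in buffer A (Mops pH 7.2, EGTA, MgCl2, DTT, vanadate). Porcine-brain CK1δ/ε was run in three-fold diluted buffer A. LmCK1.2 was His-tagged, expressed in E. coli and cobalt-purified. Reactions were spotted on P81 paper, washed in 1% phosphoric acid, and counted by scintillation. After blank subtraction, activity is expressed as % of the uninhibited maximum, with DMSO controls.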

[6] = Inhibition of Leishmania major recombinant His-tagged CK1.2 using RRKHAAIGpSAYSITA as substrate and [32gammaP]ATP after 30 mins by scintillation counting; summary of the method: as §2
Leishmania major [7] = test: Antileishmanial activity against amastigote form of Leishmania major MHOM/IL/81/BNI infected in Balb/c mouse peritoneal macrophages assessed as inhibition of intracellular amastigote burden at 10 uM […] by May-Grunwald-Geimsa staining; assay type: functional
Summary of the method: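 Peritoneal macrophages from Balb/c mice at 1.5×10^5 cells/mL in RPMI 1640 + 15% FBS on glass slides, allowed to attach for 24 h (37 °C, 5% CO2). They were then infected with stationary-phase promastigotes (1.5×10^5/mL) for 24 h, washed, and exposed to 10 µM compound. Medium plus drug was renewed at 48 h. After 2 more days, cells were methanol-fixed, Giemsa-stained, and amastigotes counted per 100 macrophages in duplicate wells.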

HeLa = test: Cytotoxicity against human HeLa cells after 96 hrs by resazurin-based spectrofluorimetric method; assay type: cell-based
Summary of the method: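 HeLa cells in RPMI 1640 + 10% serum were seeded at 10^5/mL and incubated 24 h at 37 °C, 5% CO2. Compound dilutions were then added in duplicate, with DMSO at most 1% final. After 96 h, resazurin was added; after a further 3 h at 37 °C, fluorescence was read at ex 550/em 590 nm.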

Leishmania major [8] = test: Inhibition of Leishmania major PKC
Leishmania major [9] = test: Antileishmanial activity against amastigote form of Leishmania major MHOM/IL/81/BNI infected in Balb/c mouse peritoneal macrophages assessed as inhibition of intracellular amastigote burden at 1 uM after 48 hrs by May-Grunwald-Geimsa staining; assay type: functional

In the case of `O=[N+]([O-])c1ccc(-c2c(-c3ccccc3)nc3ccccn23)cc1`, the chromatographic logD [1] is reported as 4.35, the chromatographic logD [2] is reported as 3.29 and the IC50 (Leishmania major [3]) is reported as 4.9 µM. It also gave a selectivity ratio [4] of 5.51, an IC50 [5] of over 10 µM and an IC50 [6] of over 10 µM. It also gave an inhibition at 10 µM (Leishmania major [7]) of 68% and an IC50 (HeLa) of 27 µM.
Compound `Fc1ccccc1-c1nc2ccccn2c1-c1ccccc1` has an IC50 (Leishmania major [3]) of 39 µM, a selectivity ratio [4] of 0.46 and an IC50 (HeLa) of 18 µM.
For `Nc1ccc(-c2c(-c3ccccc3)nc3ccccn23)cc1`, the IC50 (Leishmania major [3]) was 43 µM, the selectivity ratio [4] was 0.65 and the IC50 (HeLa) was 28.1 µM.
For `Clc1cc(Cl)cc(-c2nc3ccccn3c2-c2ccccc2)c1`, the chromatographic logD [1] was 6.1, the inhibition (Leishmania major [8]) was “inactive” and the chromatographic logD [2] was 5.58. The IC50 (Leishmania major [3]) was 39 µM, the selectivity ratio [4] was 1.71 and the IC50 [5] was over 10 µM. It also gave an IC50 [6] of over 10 µM, an IC50 (HeLa) of 67 µM and an inhibition at 1 µM (Leishmania major [9]) of 71%.
Compound `c1ccc(-c2nc3ccccn3c2-c2cncnc2)cc1` has an IC50 (Leishmania major [3]) of over 100 µM.
In the case of `c1ccc(-c2nc3ccccn3c2-c2cccnc2)cc1`, the IC50 (Leishmania major [3]) is reported as 22.5 µM, the selectivity ratio [4] is reported as 0.18 and the IC50 (HeLa) is reported as 4 µM.
With `Fc1ccccc1-c1nc2ccccn2c1-c1cccnc1` the IC50 (Leishmania major [3]) was 34.8 µM, the selectivity ratio [4] was 0.83 and the IC50 (HeLa) was 29 µM.
With `N=C(N)c1ccc(OCCCCCOc2ccc(C(=N)N)cc2)cc1` [PENTAMIDINE] the IC50 (Leishmania major [3]) was 4.8 µM, the selectivity ratio [4] was 3.13 and the inhibition at 10 µM (Leishmania major [7]) was 99%. For the same compound, the IC50 (HeLa) was 15 µM.
In the case of `O=C(O)c1ccc(-c2c(-c3ccccc3)nc3ccccn23)cc1`, the IC50 (Leishmania major [3]) is reported as over 100 µM.
In the case of `CC(C)(C)C(=O)Oc1ccc(-c2c(-c3ccccc3)nc3ccccn23)cc1`, the chromatographic logD [1] is reported as 5.9, the inhibition (Leishmania major [8]) is reported as “inactive” and the chromatographic logD [2] is reported as 4.04. It also gave an IC50 (Leishmania major [3]) of 7 µM, a selectivity ratio [4] of 5.43 and an IC50 [5] of over 10 µM. For the same compound, the IC50 [6] was over 10 µM, the inhibition at 10 µM (Leishmania major [7]) was 95% and the IC50 (HeLa) was 38 µM.
In the case of `O=[N+]([O-])c1ccc(-c2nc3ccccn3c2-c2ccccc2)cc1`, the chromatographic logD [1] is reported as 4.65, the inhibition (Leishmania major [8]) is reported as “inactive” and the chromatographic logD [2] is reported as 4.2. It also gave an IC50 (Leishmania major [3]) of 30 µM, a selectivity ratio [4] of 18.5 and an IC50 [5] of over 10 µM. The IC50 [6] was over 10 µM, the inhibition at 10 µM (Leishmania major [7]) was 84% and the IC50 (HeLa) was 554 µM.
In the case of `O=[N+]([O-])c1cccc(-c2c(-c3ccc(F)cc3)nc3ccccn23)c1`, the IC50 (Leishmania major [3]) is reported as over 100 µM.
In the case of `Fc1ccc(-c2nc3ccccn3c2-c2cccnc2)cc1`, the IC50 (Leishmania major [3]) is reported as 38.3 µM, the selectivity ratio [4] is reported as 2.27 and the IC50 (HeLa) is reported as 87 µM.
Work on `Clc1cc(Cl)cc(-c2c(-c3ccccc3)nc3ccccn23)c1` yielded a chromatographic logD [1] of 5.88, a chromatographic logD [2] of 4.53 and an IC50 (Leishmania major [3]) of 7.7 µM. The selectivity ratio [4] was 2.34, the IC50 [5] was over 10 µM and the IC50 [6] was over 10 µM. It also gave an inhibition at 10 µM (Leishmania major [7]) of 79% and an IC50 (HeLa) of 18 µM.
For `CCOC(=O)c1ccc(-c2nc3ccccn3c2-c2ccccc2)cc1`, the chromatographic logD [1] was 5.46, the inhibition (Leishmania major [8]) was “inactive” and the chromatographic logD [2] was 4.26. The IC50 (Leishmania major [3]) was 40 µM, the selectivity ratio [4] was 8.65 and the IC50 [5] was over 10 µM. For the same compound, the IC50 [6] was over 10 µM, the inhibition at 10 µM (Leishmania major [7]) was 86% and the IC50 (HeLa) was 346 µM.
With `Oc1ccc(-c2c(-c3ccccc3)nc3ccccn23)cc1` the IC50 (Leishmania major [3]) was 40 µM, the selectivity ratio [4] was 0.4 and the IC50 (HeLa) was 16 µM.
`c1ccc(-c2nc3ccccn3c2-c2ccsc2)cc1` showed an IC50 (Leishmania major [3]) of 14.3 µM, a selectivity ratio [4] of 2.45 and an IC50 (HeLa) of 35 µM.
Work on `COc1ccc(-c2nc3ccccn3c2-c2cccc([N+](=O)[O-])c2)cc1` yielded an IC50 (Leishmania major [3]) of 14 µM, a selectivity ratio [4] of 2.14 and an IC50 (HeLa) of 30 µM.
Work on `COc1ccc(-c2nc3ccccn3c2-c2ccccc2)cc1` yielded a chromatographic logD [1] of 4.59, a chromatographic logD [2] of 2.04 and an IC50 (Leishmania major [3]) of 26.6 µM. It also gave a selectivity ratio [4] of 1.8, an IC50 [5] of over 10 µM and an IC50 [6] of over 10 µM. It also gave an inhibition at 10 µM (Leishmania major [7]) of 85% and an IC50 (HeLa) of 48 µM.
`Clc1cc(Cl)cc(-c2nc3ccccn3c2-c2cccnc2)c1` gave an IC50 (Leishmania major [3]) of 31.4 µM, a selectivity ratio [4] of 0.89 and an IC50 (HeLa) of 28 µM.
In the case of `N#Cc1ccc(-c2c(-c3ccccc3)nc3ccccn23)cc1`, the IC50 (Leishmania major [3]) is reported as over 100 µM.
`Cc1ccc(-c2c(-c3ccccc3)nc3ccccn23)cc1` showed a chromatographic logD [1] of 5.13, a chromatographic logD [2] of 2.61 and an IC50 (Leishmania major [3]) of 4 µM. It also gave a selectivity ratio [4] of 1, an IC50 [5] of over 10 µM and an IC50 [6] of over 10 µM. For the same compound, the inhibition at 10 µM (Leishmania major [7]) was 96% and the IC50 (HeLa) was 4 µM.
`COc1ccccc1-c1nc2ccccn2c1-c1ccccc1` showed an IC50 (Leishmania major [3]) of 18.2 µM, a selectivity ratio [4] of 1.32 and an IC50 (HeLa) of 24 µM.
For `Fc1ccc(-c2nc3ccccn3c2-c2ccccc2)cc1`, the IC50 (Leishmania major [3]) was 23 µM, the selectivity ratio [4] was 3.13 and the IC50 (HeLa) was 72 µM.
In the case of `c1ccc(-c2nc3ccccn3c2-c2ccccc2)cc1`, the chromatographic logD [1] is reported as 4.5, the chromatographic logD [2] is reported as 2.15 and the IC50 (Leishmania major [3]) is reported as 22.5 µM. For the same compound, the selectivity ratio [4] was 1.38, the IC50 [5] was over 10 µM and the IC50 [6] was over 10 µM. The inhibition at 10 µM (Leishmania major [7]) was 84% and the IC50 (HeLa) was 31 µM.
Compound `CCOC(=O)c1ccc(-c2c(-c3ccccc3)nc3ccccn23)cc1` has a chromatographic logD [1] of 5.19, a chromatographic logD [2] of 3.59 and an IC50 (Leishmania major [3]) of 5.2 µM. It also gave a selectivity ratio [4] of 0.96, an IC50 [5] of 7.1 µM and an IC50 [6] of 4 µM. For the same compound, the inhibition at 10 µM (Leishmania major [7]) was 18% and the IC50 (HeLa) was 5 µM.
Work on `NC(=O)c1ccc(-c2c(-c3ccccc3)nc3ccccn23)cc1` yielded an IC50 (Leishmania major [3]) of 27 µM, a selectivity ratio [4] of 1 and an IC50 (HeLa) of 27 µM.
Work on `CC(=O)Oc1ccc(-c2c(-c3ccccc3)nc3ccccn23)cc1` yielded an IC50 (Leishmania major [3]) of 16 µM, a selectivity ratio [4] of 2.5 and an IC50 (HeLa) of 40 µM.
In the case of `Clc1cccc(-c2nc3ccccn3c2-c2ccccc2)c1`, the chromatographic logD [1] is reported as 5.25, the chromatographic logD [2] is reported as 3.91 and the IC50 (Leishmania major [3]) is reported as 4.4 µM. For the same compound, the selectivity ratio [4] was 1.14, the IC50 [5] was over 10 µM and the IC50 [6] was over 10 µM. For the same compound, the inhibition at 10 µM (Leishmania major [7]) was 94% and the IC50 (HeLa) was 5 µM.
Work on `c1ccc(-c2nc3ccccn3c2-c2ccncc2)cc1` yielded a chromatographic logD [1] of 2.87, a chromatographic logD [2] of 2.03 and an IC50 (Leishmania major [3]) of 6.5 µM. The selectivity ratio [4] was 3.85, the IC50 [5] was 0.25 µM and the IC50 [6] was 0.3 µM. The inhibition at 10 µM (Leishmania major [7]) was 32% and the IC50 (HeLa) was 25 µM.
With `COc1ccc(-c2c(-c3ccccc3)nc3ccccn23)cc1` the chromatographic logD [1] was 4.58, the chromatographic logD [2] was 2.31 and the IC50 (Leishmania major [3]) was 7.2 µM. For the same compound, the selectivity ratio [4] was 1.92, the IC50 [5] was 0.63 µM and the IC50 [6] was 1.2 µM. The inhibition at 10 µM (Leishmania major [7]) was 71% and the IC50 (HeLa) was 14 µM.
